Published values pooled from the literature.
Protocols differ between the studies behind these lines.
Target: Serine/threonine-protein kinase Chk1 (CHEK1, Homo sapiens, UniProt O14757)
One construct used (O14757 1-476): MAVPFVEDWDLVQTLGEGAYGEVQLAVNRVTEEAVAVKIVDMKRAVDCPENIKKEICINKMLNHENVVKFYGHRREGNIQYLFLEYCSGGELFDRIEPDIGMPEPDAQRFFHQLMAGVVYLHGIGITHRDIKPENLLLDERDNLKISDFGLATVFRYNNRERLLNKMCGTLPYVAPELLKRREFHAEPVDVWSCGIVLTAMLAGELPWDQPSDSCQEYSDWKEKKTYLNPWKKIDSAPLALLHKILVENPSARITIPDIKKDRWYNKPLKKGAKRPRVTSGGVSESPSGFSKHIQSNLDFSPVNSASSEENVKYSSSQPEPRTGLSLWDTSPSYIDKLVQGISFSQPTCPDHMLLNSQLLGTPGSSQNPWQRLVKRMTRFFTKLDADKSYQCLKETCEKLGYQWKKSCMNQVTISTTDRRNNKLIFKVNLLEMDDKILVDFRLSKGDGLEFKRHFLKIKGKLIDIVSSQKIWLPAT

SMILES	effect on	mode	method	cells	tested at	quantity	result
Cc1ccc(NC(=O)c2ccc(CN3CCN(C)CC3)cc2)cc1Nc1nc(-c2cccnc2)cs1	cell-free assay	–	–	–	0.5 µM	remaining signal	110%
CN(C)C1CCN(CC#Cc2nn(C3CCCC3)c3nc(NCc4ccccc4)ncc23)C1 (stereo not drawn)	enzyme activity	inhibitor	FRET	–	0.1 µM	inhibition	2%
Oc1cccc(-c2nc(N3CCOCC3)c3oc4ncccc4c3n2)c1	enzyme activity	inhibitor	–	–	10 µM	remaining activity	115%
Cc1ccc(C(=O)NCc2ccsc2)cc1C#Cc1cn(C(C)C)c2ncnc(N)c12	enzyme activity	inhibitor	–	–	1 µM	activity vs control	87%
CC(C)(C)C(=O)c1sc(NC2CCCCC2)nc1N	enzyme activity	inhibitor	–	–	10 µM	remaining activity	80%
COc1ccc2cc(OCC3(C(=O)O)CN(C(=O)c4ccc(F)cc4)C3)ccc2c1	cell-free assay	–	competition with immobilised ligand	–	1 µM	remaining binding	87%
N#CCCc1ccc2c(c1)-c1[nH]c3ccc([N+](=O)[O-])cc3c1CC(=O)N2	cell-free assay	–	–	–	0.5 µM	remaining signal	45.1%
CCN1CCN(Cc2ccc(NC(=O)c3ccc(C)c(/C=C/c4cnc5[nH]ccc5c4OC)c3)cc2C(F)(F)F)CC1	target engagement in cells	inhibitor	chemoproteomics	A-375	5 µM	inhibition	-51.1%
CO[C@@H](C)c1c(Nc2ccc([C@@H](N(C)C(=O)C3CCS(=O)(=O)CC3)C(F)(F)F)cc2)cnc2cc(Cl)nn12	cell-free assay	–	competition with immobilised ligand	–	1 µM	remaining binding	95%
COc1cc(Nc2cnc(C#N)c(O[C@H](C)CN(C)C)n2)ncc1-c1cnn(C)c1	enzyme activity	inhibitor	radiometric	–	1 µM	remaining activity	17%
N#CC1(c2ccccn2)CCN(Cc2cc(C(=O)N3CCCC3)c(=O)n3ccccc23)CC1	cell-free assay	–	competition with immobilised ligand	–	1 µM	remaining binding	90%
C[S+]([O-])c1ccc(-c2nc(-c3ccncc3)c(-c3ccc(F)cc3)[nH]2)cc1 (stereo not drawn)	cell-free assay	–	–	–	0.5 µM	remaining signal	97.3%
CC(C)(C)c1nc(-c2cccc(NS(=O)(=O)c3c(F)cccc3F)c2F)c(-c2ccnc(N)n2)s1	enzyme activity	inhibitor	radiometric	–	1 µM	remaining activity	100%
O=C1NC(=O)c2cc(Nc3ccc(F)cc3)c(Nc3ccc(F)cc3)cc21	cell-free assay	–	–	–	0.5 µM	remaining signal	104%
C[C@@]1(Cc2ccc(C#N)cc2)C(=O)N(c2cc(Cl)cc(Cl)c2)c2ncc(C(=O)NC3(c4nc(C5CCC5)no4)CC3)n21	cell-free assay	–	competition with immobilised ligand	–	1 µM	remaining binding	90%
Cc1sc(C(=O)NC2COC2)cc1-n1cc(NC(=O)Nc2c(F)cccc2Cl)cn1	enzyme activity	inhibitor	–	–	10 µM	remaining activity	118%
Cc1cnc(NC2CCOCC2)nc1-n1cnc(C(=O)NC(CN)c2cc(F)cc(Cl)c2)c1 (stereo not drawn)	enzyme activity	inhibitor	radiometric	–	1 µM	remaining activity	35%
CC(C)(O)[C@H]1CC[C@H](Nc2ccc3ncc(-c4cccc(C(F)(F)F)c4)n3n2)CC1	enzyme activity	inhibitor	–	–	1 µM	remaining activity	94.2%
C[C@@H](c1cccc(C#N)c1)n1cc(Cl)cc(C(N)=O)c1=N	cell-free assay	–	competition with immobilised ligand	–	1 µM	remaining binding	100%
C[C@@H]1CCN(C(=O)CC#N)C[C@@H]1N(C)c1ncnc2[nH]ccc12	cell-free assay	inhibitor	–	–	0.5 µM	remaining signal	94.1%
Cc1nccc(COC(=O)N2C[C@@H]3[C@@H](CNC(=O)c4ccc5[nH]nnc5c4)[C@@H]3C2)n1	cell-free assay	–	competition with immobilised ligand	–	1 µM	remaining binding	100%
Nc1nc(NC2CCCCC2)sc1C(=O)c1ccccc1	enzyme activity	inhibitor	–	–	10 µM	remaining activity	96%
COCCOc1nc(-c2ccc(Cl)nc2)nc2c1CN(C(=O)c1ncn3ccccc13)CC2	cell-free assay	–	competition with immobilised ligand	–	0.1 µM	remaining binding	100%
Cc1cc(NC(=O)c2cccc3cc(-c4cccc5[nH]nc(N)c45)ccc23)ccc1F	enzyme activity	inhibitor	–	–	0.1 µM	activity vs control	96%
